Assay results from ChEMBL document CHEMBL1649443, “Novel S-adenosylmethionine decarboxylase inhibitors for the treatment of human African trypanosomiasis” (Antimicrob Agents Chemother, 2009).
One block for each molecule: values may come before it. Calls of active or inactive are those of the source.

How the values were obtained:
[1] = test system: Trypanosoma brucei brucei; assay: Antiparasitic activity against Trypanosoma brucei brucei LAB 110 EATRO infected in mouse assessed as parasitemia cure incidence at 2 mg/kg, ip qd for 4 days administered on 1st day of infection and measured through day 40 post infection; format: functional, organism-based; design: dose 2 mg/kg
[2] = test system: Trypanosoma brucei brucei; assay: Antiparasitic activity against Trypanosoma brucei brucei LAB 110 EATRO infected in mouse assessed as mean survival days at 2 mg/kg, ip qd for 4 days administered on 1st day of infection and measured through day 40 post infection; format: functional; details: route intraperitoneal
Outline: (§1)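 Mice in groups of five, infected i.p. on day 0 with 2.5 × 10^5 T. b. brucei LAB 110 EATRO parasites; i.p. dosing began day 1. Parasitemia checked twice weekly by microscopy of at least 20 fields of wet blood smears through day 40, with animals considered cured only when clear through day 40.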

[3] = Half life in rat at 10 mg/kg, po; format: ADME, organism-based; design: dose 10 mg/kg, route oral; details: in vivo
Outline: (§2)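 Rat groups of six, split into two subgroups to limit blood collections, dosed i.v. or p.o. Blood sampled at 15 min, 30 min, 2 h, 4 h, 8 h and 24 h. Drug levels measured by LC-MS-MS. Two separate rat studies were run.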

CYP1A2 = target: T1, CYP1A2 (Homo sapiens, UniProt P05177); assay: Inhibition of human cytochrome P450 1A2; details: human
T1 sequence (P05177 whole entry): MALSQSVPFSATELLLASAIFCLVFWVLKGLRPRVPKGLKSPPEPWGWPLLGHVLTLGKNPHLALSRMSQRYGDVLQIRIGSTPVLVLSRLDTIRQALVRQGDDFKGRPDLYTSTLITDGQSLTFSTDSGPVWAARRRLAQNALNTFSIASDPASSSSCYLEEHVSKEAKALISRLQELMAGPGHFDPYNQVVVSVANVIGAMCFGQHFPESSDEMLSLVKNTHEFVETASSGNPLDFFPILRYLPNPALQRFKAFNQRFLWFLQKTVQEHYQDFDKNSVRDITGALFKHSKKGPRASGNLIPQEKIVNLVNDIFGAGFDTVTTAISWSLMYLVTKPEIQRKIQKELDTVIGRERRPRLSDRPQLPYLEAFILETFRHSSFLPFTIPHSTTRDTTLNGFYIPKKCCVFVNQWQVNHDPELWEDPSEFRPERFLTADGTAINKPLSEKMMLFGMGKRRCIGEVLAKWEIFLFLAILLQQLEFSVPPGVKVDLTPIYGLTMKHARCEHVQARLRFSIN

[4] = test system: Trypanosoma brucei brucei; assay: Antiparasitic activity against Trypanosoma brucei brucei LAB 110 EATRO infected in mouse assessed as parasitemia cure incidence at 50 mg/kg/day, ip qd for 7 days administered on 1st day of infection and measured through day 40 post infection; format: functional, organism-based
[5] = Cmax in mouse blood at 50 mg/kg, ip administered as single dose; format: ADME, organism-based; design: dose 50 mg/kg, route intraperitoneal
[6] = test system: Trypanosoma brucei brucei; assay: Antiparasitic activity against Trypanosoma brucei brucei STIB 795 infected in mouse assessed as mean survival days at 50 mg/kg, ip qd for 4 days administered on 3rd day of infection (reference value: 6.75 days); format: functional; details: route intraperitoneal
[7] = Cmax in mouse brain at 50 mg/kg, ip administered as single dose; format: ADME, organism-based; design: dose 50 mg/kg, route intraperitoneal
[8] = Tmax in rat at 10 mg/kg, po; format: ADME, organism-based; design: dose 10 mg/kg, route oral; details: in vivo; outline: as §2
CYP2C9 = CYP2C9 (Homo sapiens, UniProt P11712); assay: Inhibition of human cytochrome P450 2C9; details: human
CYP2C19 = CYP2C19 (Homo sapiens, UniProt P33261); assay: Inhibition of human cytochrome P450 2C19; details: human
[9] = AUC in rat at 3 mg/kg, iv; format: ADME, organism-based; design: dose 3 mg/kg, route intravenous; details: plasma
[10] = Half life in mouse at 50 mg/kg, ip administered as single dose; format: ADME, organism-based; design: dose 50 mg/kg, route intraperitoneal; details: in vivo
[11] = AUC in mouse brain at 50 mg/kg, ip administered as single dose; format: ADME, organism-based; design: dose 50 mg/kg, route intraperitoneal
[12] = test system: Trypanosoma brucei brucei; assay: Antiparasitic activity against Trypanosoma brucei brucei STIB 795 infected in mouse assessed as parasitemia cure incidence at 50 mg/kg, ip qd for 4 days administered on 3rd day of infection; format: functional, organism-based; design: dose 50 mg/kg
[13] = Kinetic solubility in phosphate-buffered saline at pH 7.4 after 16 to 24 hrs by UV spectrophotometry
CYP2D6 = CYP2D6 (Homo sapiens, UniProt P10635); assay: Inhibition of human cytochrome P450 2D6; details: human
Rattus norvegicus [14] = assay: Volume of distribution at steady state in rat at 3 mg/kg, iv; format: ADME, organism-based; design: dose 3 mg/kg, route intravenous; details: in vivo
[15] = Metabolic stability in human liver microsomes assessed as intrinsic clearance up to 45 mins by LC/MS/MS analysis; format: ADME, Microsome
in vivo = details: mouse, brain, ip, 50 mg/kg
[16] = Cmax in rat at 10 mg/kg, po; format: ADME, organism-based; design: dose 10 mg/kg, route oral; details: in vivo; outline: as §2
[17] = Protein binding in human plasma at pH 7.4 after 4 hrs; format: ADME, cell-free; details: read-out: PPB (converted)
[18] = Metabolic stability in rat liver microsomes assessed as intrinsic clearance up to 45 mins by LC/MS/MS analysis; format: ADME, Microsome
[19] = Permeability of the compound after 4 hrs by PAMPA assay; format: ADME; details: read-out: permeability
[20] = test system: Trypanosoma brucei brucei; assay: Antiparasitic activity against Trypanosoma brucei brucei LAB 110 EATRO infected in mouse assessed as parasitemia cure incidence at 50 mg/kg/day, ip administered on 1st day of infection and measured through day 40 post infection
CYP3A4 = CYP3A4 (Homo sapiens, UniProt P08684); assay: Inhibition of human cytochrome P450 3A4; details: human
[21] = test system: Trypanosoma brucei brucei; assay: Antiparasitic activity against Trypanosoma brucei brucei LAB 110 EATRO infected in mouse assessed as mean survival days at 50 mg/kg/day, ip qd for 7 days administered on 1st day of infection and measured through day 40 post infection; format: functional; details: route intraperitoneal; outline: as §1
Rattus norvegicus [22] = assay: Half life in rat at 3 mg/kg, iv; format: ADME, organism-based; design: dose 3 mg/kg, route intravenous; details: in vivo
[23] = AUC in rat at 10 mg/kg, po; format: ADME, organism-based; design: dose 10 mg/kg, route oral; details: plasma; outline: as §2
[24] = test system: Trypanosoma brucei rhodesiense; assay: Antiparasitic activity against Trypanosoma brucei rhodesiense STIB 900 clone after 72 hrs by Alamar blue assay; format: functional, organism-based; details: STIB 900, 72 h
[25] = AUC in mouse blood at 50 mg/kg, ip administered as single dose; format: ADME, organism-based; design: dose 50 mg/kg, route intraperitoneal
[26] = Metabolic stability in rat hepatocytes assessed as intrinsic clearance up to 45 mins by LC/MS/MS analysis; format: ADME, cell-based, Liver, Hepatocyte
[27] = Metabolic stability in human hepatocytes assessed as intrinsic clearance up to 45 mins by LC/MS/MS analysis; format: ADME, cell-based, Liver, Hepatocyte
[28] = Oral bioavailability in rat at 10 mg/kg, po; format: ADME, organism-based; details: in vivo; outline: as §2
[29] = Protein binding in mouse plasma at pH 7.4 after 4 hrs; format: ADME, cell-free; details: read-out: PPB (converted)
[30] = test system: Trypanosoma brucei brucei; assay: Antiparasitic activity against Trypanosoma brucei brucei LAB 110 EATRO infected in mouse assessed as mean survival days at 50 mg/kg/day, ip administered on 1st day of infection and measured through day 40 post infection; details: route intraperitoneal

Chain of CYP3A4 (P08684 whole entry): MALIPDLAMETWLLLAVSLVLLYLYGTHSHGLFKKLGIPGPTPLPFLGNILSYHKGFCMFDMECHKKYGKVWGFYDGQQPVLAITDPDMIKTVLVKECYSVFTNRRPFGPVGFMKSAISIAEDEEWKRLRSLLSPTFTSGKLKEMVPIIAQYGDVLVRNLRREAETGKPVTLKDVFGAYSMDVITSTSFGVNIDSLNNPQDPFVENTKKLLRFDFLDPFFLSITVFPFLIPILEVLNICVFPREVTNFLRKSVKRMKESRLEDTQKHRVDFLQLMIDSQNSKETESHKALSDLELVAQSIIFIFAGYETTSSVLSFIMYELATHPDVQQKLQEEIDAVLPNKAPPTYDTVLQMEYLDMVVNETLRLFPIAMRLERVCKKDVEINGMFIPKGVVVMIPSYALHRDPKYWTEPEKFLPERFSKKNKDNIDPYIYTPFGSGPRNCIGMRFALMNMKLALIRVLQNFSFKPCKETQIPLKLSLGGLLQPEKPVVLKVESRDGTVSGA
Chain of CYP2C9 (P11712 whole entry): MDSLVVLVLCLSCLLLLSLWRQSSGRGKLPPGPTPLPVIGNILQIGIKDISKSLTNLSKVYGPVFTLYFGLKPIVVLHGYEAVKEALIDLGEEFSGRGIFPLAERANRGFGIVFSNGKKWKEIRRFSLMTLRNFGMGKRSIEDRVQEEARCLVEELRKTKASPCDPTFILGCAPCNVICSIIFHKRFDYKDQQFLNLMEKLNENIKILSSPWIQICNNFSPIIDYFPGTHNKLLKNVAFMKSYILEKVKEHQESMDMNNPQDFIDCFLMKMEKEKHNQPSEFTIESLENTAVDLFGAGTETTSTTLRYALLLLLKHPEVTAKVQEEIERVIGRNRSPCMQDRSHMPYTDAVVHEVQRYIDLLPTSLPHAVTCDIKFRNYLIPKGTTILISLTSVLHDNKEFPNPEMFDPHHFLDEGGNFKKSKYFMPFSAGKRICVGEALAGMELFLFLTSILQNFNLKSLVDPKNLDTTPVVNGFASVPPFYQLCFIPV
Chain of CYP2C19 (P33261 whole entry): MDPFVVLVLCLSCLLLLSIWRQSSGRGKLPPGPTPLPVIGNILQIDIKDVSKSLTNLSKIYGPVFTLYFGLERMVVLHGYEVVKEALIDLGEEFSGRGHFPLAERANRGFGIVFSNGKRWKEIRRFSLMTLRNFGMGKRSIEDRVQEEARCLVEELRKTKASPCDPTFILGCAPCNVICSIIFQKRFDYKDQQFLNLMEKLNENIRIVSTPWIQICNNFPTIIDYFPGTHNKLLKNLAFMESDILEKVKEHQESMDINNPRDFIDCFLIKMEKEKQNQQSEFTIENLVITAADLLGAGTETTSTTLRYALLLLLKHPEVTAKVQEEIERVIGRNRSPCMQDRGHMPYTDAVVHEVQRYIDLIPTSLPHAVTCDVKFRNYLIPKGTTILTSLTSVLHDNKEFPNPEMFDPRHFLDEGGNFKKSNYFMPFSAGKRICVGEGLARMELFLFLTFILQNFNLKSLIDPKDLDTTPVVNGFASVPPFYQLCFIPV
Chain of CYP2D6 (P10635 whole entry): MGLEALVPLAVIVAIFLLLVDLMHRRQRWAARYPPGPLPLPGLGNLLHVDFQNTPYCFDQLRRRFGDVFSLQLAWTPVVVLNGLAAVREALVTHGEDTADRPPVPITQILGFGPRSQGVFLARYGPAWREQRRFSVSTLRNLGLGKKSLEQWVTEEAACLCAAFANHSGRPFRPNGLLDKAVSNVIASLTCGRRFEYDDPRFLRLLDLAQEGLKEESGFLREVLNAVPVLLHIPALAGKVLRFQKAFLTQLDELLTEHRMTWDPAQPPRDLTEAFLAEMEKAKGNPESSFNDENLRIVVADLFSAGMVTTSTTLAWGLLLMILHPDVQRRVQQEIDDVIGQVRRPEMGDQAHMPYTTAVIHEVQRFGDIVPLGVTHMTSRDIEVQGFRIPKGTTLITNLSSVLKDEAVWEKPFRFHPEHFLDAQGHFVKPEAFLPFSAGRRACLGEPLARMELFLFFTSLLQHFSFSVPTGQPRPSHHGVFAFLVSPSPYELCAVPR

Compound: N=C(N)c1ccc(OCCCCCOc2ccc(C(=N)N)cc2)cc1 [PENTAMIDINE]
Activity [1]: Active | Survival [2]: >40 days

Compound: Cc1nc(N)c2ncn([C@@H]3O[C@H](CN(C)C/C=C\CN)[C@@H](O)[C@H]3O)c2n1
half-life [3]: 1.53 h | IC50 (CYP1A2): > 5 µM | Activity [4]: Active | Cmax [5]: 36900 ng/mL | Survival [6]: >30 days | Cmax [7]: 660 ng/mL | Tmax [8]: 0.25 h | IC50 (CYP2C9): > 5 µM | IC50 (CYP2C19): > 5 µM | AUC [9]: 681 ng·h/mL | half-life [10]: 7.43 h | AUC [11]: 1300 ng·h/mL | Activity [12]: Active | solubility kinetic [13]: > 49 µg/mL | IC50 (CYP2D6): > 5 µM | Vdss (Rattus norvegicus [14]): 853 L/kg | CLint scaled [15]: < 4.2 mL/min/kg | Kp (in vivo): 7.28 | Cmax [16]: 39 ng/mL | fraction unbound at 4 h [17]: 0.588 | CLint scaled [18]: < 11 mL/min/kg | Papp at 4 h [19]: 0.22 ×10⁻⁶ cm/s | Activity [20]: Active | IC50 (CYP3A4): > 5 µM | Survival [21]: >40 days | t1/2 (Rattus norvegicus [22]): 3.17 h | AUC [23]: 49 ng·h/mL | IC50 [24]: 0.0001 µM | AUC [25]: 17900 ng·h/mL | CLint scaled [26]: < 11 mL/min/kg | CLint scaled [27]: < 4.2 mL/min/kg | bioavailability [28]: 2.1% | fraction unbound at 4 h [29]: 0.643 | Survival [30]: >40 days

IC50 (CYP1A2): > 5 µM | IC50 (CYP2C9): > 5 µM | IC50 (CYP2C19): > 5 µM | solubility kinetic [13]: > 47 µg/mL | IC50 (CYP2D6): > 5 µM | CLint scaled [15]: < 4.2 mL/min/kg | fraction unbound at 4 h [17]: 0.678 | CLint scaled [18]: < 11 mL/min/kg | IC50 (CYP3A4): > 5 µM | IC50 [24]: 0.319 µM | CLint scaled [26]: < 11 mL/min/kg | CLint scaled [27]: < 4.2 mL/min/kg | fraction unbound at 4 h [29]: 0.628
Compound: CN(C/C=C\CN)C[C@H]1O[C@@H](n2cnc3c(N)ncnc32)[C@@H](F)[C@@H]1O
